Results: ChEMBL document CHEMBL5357066, “Development of Novel Membrane Disrupting Lipoguanidine Compounds Sensitizing Gram-Negative Bacteria to Antibiotics” (ACS Med Chem Lett, 2024)
Converted amounts (≈) assume the structure as drawn.

Legend:
[1] = tested on: Pseudomonas aeruginosa; assay: Antibacterial activity against Pseudomonas aeruginosa NCTC 13437 assessed as bacterial growth inhibition incubated for overnight by microbroth dilution method; assay type: functional
Procedure, shortened: (§1)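 Broth microdilution in Tryptic Soy Broth. DMSO stocks were diluted in TSB as 2-fold series. Overnight TSB cultures were back-diluted to OD 0.01 and mixed 1:1 with compound. Incubation was overnight at 37 °C. MIC was the lowest concentration without visible growth (<0.1 OD600). DMSO vehicle was checked at equivalent concentrations.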

[2] = tested on: Staphylococcus aureus; assay: Antibacterial activity against methicillin sensitive Staphylococcus aureus ATCC 9144 assessed as bacterial growth inhibition incubated for overnight by microbroth dilution method; assay type: functional
Procedure, shortened: (§2)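 Microbroth dilution in Tryptic Soy Broth. DMSO stocks were diluted in TSB as 2-fold series. Overnight TSB cultures were back-diluted to OD 0.01 and mixed 1:1 with compound. Incubation was overnight at 37 °C. MIC is the lowest concentration with no visible growth (<0.1 OD600). DMSO at equivalent concentrations was checked.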

[3] = tested on: Staphylococcus aureus; assay: Antibacterial activity against methicillin resistant Staphylococcus aureus NCTC 13616 assessed as bacterial growth inhibition incubated for overnight by microbroth dilution method; assay type: functional; procedure, shortened: as §2
[4] = tested on: Staphylococcus aureus; assay: Antibacterial activity against methicillin resistant Staphylococcus aureus USA 300 assessed as bacterial growth inhibition incubated for overnight by microbroth dilution method; assay type: functional; procedure, shortened: as §2
[5] = tested on: Enterococcus faecalis; assay: Antibacterial activity against vancomycin resistant Enterococcus faecalis NCTC 12201 assessed as bacterial growth inhibition incubated for overnight by microbroth dilution method; assay type: functional; procedure, shortened: as §2
[6] = tested on: Enterococcus faecium; assay: Antibacterial activity against vancomycin resistant Enterococcus faecium NCTC 12204 assessed as bacterial growth inhibition incubated for overnight by microbroth dilution method; assay type: functional; procedure, shortened: as §2
[7] = tested on: Acinetobacter baumannii; assay: Antibacterial activity against Acinetobacter baumannii AYE assessed as bacterial growth inhibition incubated for overnight by microbroth dilution method; assay type: functional; procedure, shortened: as §1
[8] = tested on: Acinetobacter baumannii; assay: Antibacterial activity against Acinetobacter baumannii ATCC 17978 assessed as bacterial growth inhibition incubated for overnight by microbroth dilution method; assay type: functional; procedure, shortened: as §1
[9] = tested on: Pseudomonas aeruginosa; assay: Antibacterial activity against Pseudomonas aeruginosa PAO1 assessed as bacterial growth inhibition incubated for overnight by microbroth dilution method; assay type: functional; procedure, shortened: as §1
[10] = tested on: Escherichia coli; assay: Antibacterial activity against Escherichia coli NCTC 12923 assessed as bacterial growth inhibition incubated for overnight by microbroth dilution method; assay type: functional; procedure, shortened: as §1
[11] = tested on: Klebsiella pneumoniae; assay: Synergistic antibacterial activity against Klebsiella pneumoniae NCTC 13368 assessed as rifampicin MIC at <=0.25 times MIC incubated for overnight by microbroth dilution checkerboard assay; assay type: functional
Procedure, shortened: (§3)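 Checkerboard microdilution under MIC conditions (TSB, overnight, 37 °C). Two-fold series of each agent were combined on one plate before bacteria were added, and single-agent MICs were measured on the same plate. FIC = sum of combination MIC/alone MIC for each agent, taken from the most synergistic well. Three independent repeats, mean ± SD. ≤0.5 was taken as strong synergy and 0.5–<1 as weak.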

[12] = tested on: Klebsiella pneumoniae; assay: Synergistic antibacterial activity against […] Klebsiella pneumoniae M6 assessed as rifampicin MIC at <=0.25 times MIC incubated for overnight by microbroth dilution checkerboard assay; assay type: functional
Procedure, shortened: (§4)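 Checkerboard run under the MIC conditions (TSB, overnight, 37 °C). Antibiotic and lipoguanidine 2-fold series were combined on one plate before bacteria were added. Growth/no-growth was scored as for the MIC (<0.1 OD600). Single-agent MICs were measured on the same plates. Three independent repeats were done.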

[13] = tested on: Acinetobacter baumannii; assay: Synergistic antibacterial activity against Acinetobacter baumannii AYE assessed as rifampicin MIC at <=0.25 times MIC incubated for overnight by microbroth dilution checkerboard assay; assay type: functional; procedure, shortened: as §3
[14] = tested on: Acinetobacter baumannii; assay: Synergistic antibacterial activity against Acinetobacter baumannii ATCC 17978 assessed as rifampicin MIC at <=0.25 times MIC incubated for overnight by microbroth dilution checkerboard assay; assay type: functional; procedure, shortened: as §3
[15] = tested on: Pseudomonas aeruginosa; assay: Synergistic antibacterial activity against Pseudomonas aeruginosa PAO1 assessed as rifampicin MIC at <=0.25 times MIC incubated for overnight by microbroth dilution checkerboard assay; assay type: functional
Procedure, shortened: (§5)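 Checkerboard microdilution in Tryptic Soy Broth, run like the MIC assay. Overnight TSB cultures were back-diluted to OD 0.01 and added 1:1 to the combined two-fold series of both agents, then incubated overnight at 37 °C. Growth/no-growth was called at <0.1 OD600. MICs alone were read on the same plates. FIC index came from the most synergistic well; three independent repeats, mean ± SD.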

[16] = tested on: Pseudomonas aeruginosa; assay: Synergistic antibacterial activity against Pseudomonas aeruginosa NCTC 13437 assessed as rifampicin MIC at <=0.25 times MIC incubated for overnight by microbroth dilution checkerboard assay; assay type: functional; procedure, shortened: as §5
[17] = tested on: Escherichia coli; assay: Synergistic antibacterial activity against Escherichia coli NCTC 12923 assessed as rifampicin MIC at <=0.25 times MIC incubated for overnight by microbroth dilution checkerboard assay; assay type: functional; procedure, shortened: as §3
[18] = tested on: Staphylococcus aureus; assay: Antibacterial activity against methicillin sensitive Staphylococcus aureus 1199B assessed as bacterial growth inhibition incubated for overnight by microbroth dilution method; assay type: functional; procedure, shortened: as §2
[19] = tested on: Klebsiella pneumoniae; assay: Synergistic antibacterial activity against Klebsiella pneumoniae NCTC 13368 assessed as bacterial growth inhibition incubated for overnight in presence of PBMN by microbroth dilution method relative to control; assay type: functional
Procedure, shortened: (§6)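 Adapted broth microdilution in TSB. The test compound was in a 2-fold dilution series, with PMBN added at a fixed 30 µg/mL. Bacteria at OD 0.02 were added, and plates were incubated overnight at 37 °C. Growth/no growth was read as for the MIC (<0.1 OD600).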

[20] = tested on: Klebsiella pneumoniae; assay: Synergistic antibacterial activity against Klebsiella pneumoniae M6 assessed as bacterial growth inhibition incubated for overnight in presence of PBMN by microbroth dilution method relative to control; assay type: functional; procedure, shortened: as §6
[21] = tested on: Acinetobacter baumannii; assay: Synergistic antibacterial activity against Acinetobacter baumannii AYE assessed as bacterial growth inhibition incubated for overnight in presence of PBMN by microbroth dilution method relative to control; assay type: functional; procedure, shortened: as §6
[22] = tested on: Acinetobacter baumannii; assay: Synergistic antibacterial activity against Acinetobacter baumannii ATCC 17978 assessed as bacterial growth inhibition incubated for overnight in presence of PBMN by microbroth dilution method relative to control; assay type: functional; procedure, shortened: as §6
[23] = tested on: Pseudomonas aeruginosa; assay: Synergistic antibacterial activity against Pseudomonas aeruginosa PAO1 assessed as bacterial growth inhibition incubated for overnight in presence of […] by microbroth dilution method relative to control; assay type: functional
Procedure, shortened: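 Fixed-concentration combination MIC in TSB. The first agent was set in a two-fold dilution series (100 µL/well), then 50 µL/well of the second agent at a fixed concentration was added; PMBN was fixed at 30 µg/mL. Bacteria at OD 0.02 (50 µL) went into 150 µL of compounds, overnight at 37 °C. MIC was the lowest concentration without visible growth (<0.1 OD600).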

[24] = tested on: Pseudomonas aeruginosa; assay: Synergistic antibacterial activity against Pseudomonas aeruginosa NCTC 13437 assessed as bacterial growth inhibition incubated for overnight in presence of PBMN by microbroth dilution method relative to control; assay type: functional; procedure, shortened: as §6
[25] = tested on: Escherichia coli; assay: Synergistic antibacterial activity against Escherichia coli NCTC 12923 assessed as bacterial growth inhibition incubated for overnight in presence of PBMN by microbroth dilution method relative to control; assay type: functional; procedure, shortened: as §6
[26] = tested on: Klebsiella pneumoniae; assay: Synergistic antibacterial activity against Klebsiella pneumoniae NCTC 13368 assessed as fold change in rifampicin MIC at <=0.25 times MIC incubated for overnight by microbroth dilution checkerboard assay relative to rifampicin alone; assay type: functional; procedure, shortened: as §4
[27] = tested on: Acinetobacter baumannii; assay: Synergistic antibacterial activity against Acinetobacter baumannii AYE assessed as fold change in rifampicin MIC at <=0.25 times MIC incubated for overnight by microbroth dilution checkerboard assay relative to rifampicin alone; assay type: functional; procedure, shortened: as §3
[28] = tested on: Acinetobacter baumannii; assay: Synergistic antibacterial activity against Acinetobacter baumannii ATCC 17978 assessed as fold change in rifampicin MIC at <=0.25 times MIC incubated for overnight by microbroth dilution checkerboard assay relative to rifampicin alone; assay type: functional; procedure, shortened: as §3
[29] = tested on: Pseudomonas aeruginosa; assay: Synergistic antibacterial activity against Pseudomonas aeruginosa PAO1 assessed as fold change in rifampicin MIC at <=0.25 times MIC incubated for overnight by microbroth dilution checkerboard assay relative to rifampicin alone; assay type: functional; procedure, shortened: as §5
[30] = tested on: Pseudomonas aeruginosa; assay: Synergistic antibacterial activity against Pseudomonas aeruginosa NCTC 13437 assessed as fold change in rifampicin MIC at <=0.25 times MIC incubated for overnight by microbroth dilution checkerboard assay relative to rifampicin alone; assay type: functional; procedure, shortened: as §5
[31] = tested on: Escherichia coli; assay: Synergistic antibacterial activity against Escherichia coli NCTC 12923 assessed as fold change in rifampicin MIC at <=0.25 times MIC incubated for overnight by microbroth dilution checkerboard assay relative to rifampicin alone; assay type: functional; procedure, shortened: as §3
[32] = tested on: Klebsiella pneumoniae; assay: Antibacterial activity against Klebsiella pneumoniae M6 assessed as bacterial growth inhibition incubated for overnight by microbroth dilution method
[33] = tested on: Klebsiella pneumoniae; assay: Antibacterial activity against ESBL Klebsiella pneumoniae NCTC 13368 assessed as bacterial growth inhibition incubated for overnight by microbroth dilution method
[34] = tested on: Enterococcus faecalis; assay: Antibacterial activity against vancomycin sensitive Enterococcus faecalis NCTC 775 assessed as bacterial growth inhibition incubated for overnight by microbroth dilution method

SMILES: CCCCC/C=C\C/C=C\CCCCCCCCNC(=N)NCCCCCCCCN
- MIC [1]: > 128 µg/mL
- MIC [2]: 2 µg/mL (≈ 4.6 µM)
- MIC [3]: 4 µg/mL (≈ 9.2 µM)
- MIC [4]: 2 µg/mL (≈ 4.6 µM)
- MIC [5]: 4 µg/mL (≈ 9.2 µM)
- MIC [6]: 4 µg/mL (≈ 9.2 µM)
- MIC [7]: 16 µg/mL (≈ 36.8 µM)
- MIC [8]: 8 µg/mL (≈ 18.4 µM)
- MIC [9]: > 128 µg/mL
- MIC [10]: 8 µg/mL (≈ 18.4 µM)
- MIC [11]: 8 µg/mL
- MIC [12]: 4 µg/mL
- MIC [13]: 2 µg/mL
- MIC [14]: ≤ 0.125 µg/mL
- MIC [15]: 16 µg/mL
- MIC [16]: 16 µg/mL
- MIC [17]: 8 µg/mL
- MIC [18]: 4 µg/mL (≈ 9.2 µM)
- inhibition (INH) [19]: <20%
- inhibition (INH) [20]: <20%
- inhibition (INH) [21]: <20%
- inhibition (INH) [22]: <20%
- inhibition (INH) [23]: <20%
- inhibition (INH) [24]: <20%
- inhibition (INH) [25]: <20%
- fold change (FC) [26]: >=4
- fold change (FC) [27]: >=4
- fold change (FC) [28]: 0
- fold change (FC) [29]: 0
- fold change (FC) [30]: 0
- fold change (FC) [31]: 0
- MIC [32]: 16 µg/mL (≈ 36.8 µM)
- MIC [33]: 32 µg/mL (≈ 73.6 µM)
- MIC [34]: 8 µg/mL (≈ 18.4 µM)
